Experimental data gathered from unrelated publications.
Compare with care: the assays were run in different laboratories. ≈ marks a conversion by molar mass, not a printed value.
Organism: Nakaseomyces glabratus
Effect on: microbial growth
Strain: ATCC90030

SMILES | test | conditions | IC50
CCCCCOc1c(OC)cc(NC(C)CCCNC(=O)C(N)Cc2cc3ccccc3[nH]2)c2nc(C(C)(C)C)ccc12 (stereo not shown) | – | – | 9.72 µg/mL (≈ 16.5 µM)
O=C(O)c1nc2ccccc2c(=O)n1Cc1cn(-c2ccccc2Cl)nn1 | broth dilution | 24 h | 266 µg/mL (≈ 698 µM)
C[C@@H]1[C@H](O)[C@@H](C)/C=C/C=C/C=C/C=C/C=C/C=C/C=C/[C@H](O[C@@H]2O[C@H](C)[C@@H](O)[C@H](N)[C@@H]2O)C[C@@H]2O[C@](O)(C[C@@H](O)C[C@@H](O)[C@H](O)CC[C@@H](O)C[C@@H](O)CC(=O)O[C@H]1C)C[C@H](O)[C@H]2C(=O)O | – | – | 0.14 µg/mL (≈ 0.152 µM)
O=C(O)c1ccc(-n2cc(Cn3c(C(=O)O)nc4ccccc4c3=O)nn2)cc1 | broth dilution | 24 h | 522 µg/mL (≈ 1330 µM)
CCCCCCCCCCCCCC(O)CC(O)CO (stereo not shown) | broth dilution | – | > 200 µg/mL
CCOC(=O)c1nc2ccccc2c(=O)n1Cc1cn(-c2cccc(C)c2)nn1 | broth dilution | 24 h | 395 µg/mL (≈ 1010 µM)
C#CCCCCCCCCCCCC(O)CC(O)CO (stereo not shown) | broth dilution | – | > 200 µg/mL
COc1cc(NC(C)CCCN)c2nc(C(C)(C)C)ccc2c1Oc1ccc(Cl)c(Cl)c1 (stereo not shown) | – | – | 19.4 µg/mL (≈ 40.7 µM)
C[C@@H]1[C@H](O)[C@@H](C)/C=C/C=C/C=C/C=C/C=C/C=C/C=C/[C@H](O[C@@H]2O[C@H](C)[C@@H](O)[C@H](N)[C@@H]2O)C[C@@H]2O[C@](O)(C[C@@H](O)C[C@@H](O)[C@H](O)CC[C@@H](O)C[C@@H](O)CC(=O)O[C@H]1C)C[C@H](O)[C@H]2C(=O)O | broth dilution | – | 0.39 µg/mL (≈ 0.422 µM)
CCCCCOc1c(OC)cc(NC(C)CCCNC(=O)C(N)C(C)CC)c2nc(C(C)(C)C)ccc12 (stereo not shown) | – | – | 15.2 µg/mL (≈ 29.6 µM)
